Activity calls are given as the source filed them. No cut-off for these calls is given here.

Test [1] deals with 3T3-L1. As to the kind of experiment: Induction of mouse 3T3L1 cell differentiation assessed as increase in accumulation of intracellular lipid droplet at 25 uM by Oil red O staining. The class given is functional, cell-based. A digest of the protocol: (§1)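 Following 8-day differentiation with compound applied from induction (insulin/dexamethasone/IBMX, then insulin maintenance), intracellular lipid droplets visualized by Oil Red O staining and photographed.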

The subject of test [2] is 3T3-L1. Put plainly: Induction of aP2 gene expression in mouse 3T3L1 cells assessed as increase in aP2 protein level at 6.25 uM by Western blot analysis. The class given is functional, cell-based. A digest of the protocol: (§2)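 3T3-L1 cells grown in DMEM/10% NCS at 37 °C, 5% CO2. Two days post-confluence, differentiation induced with 2 μg/mL insulin, 1 μM dexamethasone and 0.125 mM IBMX in 10% FBS/DMEM, then kept in 10% FBS/DMEM plus 2 μg/mL insulin. Compound added at induction and left 8 days. Cells then harvested for target protein (RIPA lysate, immunoblot) or mRNA (TRIzol RNA, RT-qPCR).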
(Immunoblotting shows a protein as a band on a membrane.)

The subject of test [3] is 3T3-L1. As to the kind of experiment: Induction of GLUT4 gene expression in mouse 3T3L1 cells assessed as increase in GLUT4 protein level at 6.25 uM by Western blot analysis. The class given is functional, cell-based. A digest of the protocol: as §2
In test [4] the test system is 3T3-L1. As to the kind of experiment: Induction of GLUT4 gene expression in mouse 3T3L1 cells assessed as increase in GLUT4 protein level at 12.5 uM by Western blot analysis. The class given is functional, cell-based. A digest of the protocol:
as §2

The subject of test [5] is 3T3-L1. As to the kind of experiment: Induction of GLUT4 gene expression in mouse 3T3L1 cells assessed as increase in mRNA level at 10 uM by qRT-PCR analysis. The class given is functional, cell-based. In outline:
as §2
Background: In qPCR the cycle at which signal appears reflects the starting amount.

The subject of test [6] is 3T3-L1. Put plainly: Induction of aP2 gene expression in mouse 3T3L1 cells assessed as increase in aP2 protein level at 12.5 uM by Western blot analysis. The class given is functional, cell-based. In outline: as §2
For test [7], the system named is 3T3-L1. As to the kind of experiment: Induction of aP2 gene expression in mouse 3T3L1 cells assessed as increase in mRNA level at 10 uM by qRT-PCR analysis. The class given is functional, cell-based. A digest of the protocol:
as §2

In test [8] the test system is 3T3-L1. Put plainly: Induction of adipogenesis in mouse 3T3L1 cells assessed as increase in triglyceride level at 50 uM after 8 days relative to control. The class given is functional. A digest of the protocol: (§3)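 Differentiation protocol: confluent 3T3-L1 cells held 2 days, then induced with insulin (2 μg/mL), dexamethasone (1 μM) and IBMX (0.125 mM) in 10% FBS/DMEM, then maintained with insulin. Compound present from induction for 8 days. Cellular triglyceride quantified with an enzymatic kit and compared with untreated control.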

In test [9] the test system is 3T3-L1. As to the kind of experiment: Induction of adipogenesis in mouse 3T3L1 cells assessed as increase in triglyceride level at 12.5 uM after 8 days relative to control. The class given is functional. A digest of the protocol: as §3
Test [10] has as its system 3T3-L1. As to the kind of experiment: Induction of adipogenesis in mouse 3T3L1 cells assessed as increase in triglyceride level at 25 uM after 8 days relative to control. The class given is functional. In outline:
as §3

For test [11], the system named is 3T3-L1. Put plainly: Induction of mouse 3T3L1 cell differentiation assessed as increase in accumulation of intracellular lipid droplet at 1 uM by Oil red O staining. The class given is functional, cell-based. A digest of the protocol:
as §1

Test [12] concerns 3T3-L1. As to the kind of experiment: Induction of adipogenesis in mouse 3T3L1 cells assessed as increase in triglyceride level at 1 uM after 8 days relative to control. The class given is functional. In outline:
as §3

For `CC(C)=CC[C@]12Oc3cc4c(c(O)c3C(=O)[C@@]1(O)Oc1cc(O)ccc12)C[C@H](C(C)(C)O)O4`, in the test with 3T3-L1 [1], the result was inactive.
Turning to `C=CC(C)(C)c1c(O)cc(O)c2c(=O)c(CC=C(C)C)c(-c3ccc(O)cc3O)oc12` [NIGRASIN I], the outcome in the test with 3T3-L1 [2], in the test on 3T3-L1 [3], in the test with 3T3-L1 [4], in the test on 3T3-L1 [5], in the test on 3T3-L1 [6] and in the test on 3T3-L1 [7] was Active. The outcome in the test with 3T3-L1 [1] was Active. In addition, the results for the Activity with 3T3-L1 [8], with 3T3-L1 [9] and in the test with 3T3-L1 [10] were 250.63%, 179.84% and 317.18%, respectively.
As for `CC(C)=CCc1c(-c2ccc(O)cc2O)oc2c3c(cc(O)c2c1=O)O[C@H](C)C3(C)C` [NIGRASIN H], the result in the test on 3T3-L1 [2], in the test on 3T3-L1 [3], with 3T3-L1 [4], with 3T3-L1 [5], with 3T3-L1 [6] and with 3T3-L1 [7] was Active. Further, the result with 3T3-L1 [1] was Active. The Activity came out at 203.39% with 3T3-L1 [8], 102.16% in the test on 3T3-L1 [9] and 143.94% in the test on 3T3-L1 [10].
As to `CC(C)=CC[C@]12Oc3cc4c(c(O)c3C(=O)[C@@]1(O)Oc1cc(O)ccc12)C[C@H](O)C(C)(C)O4`, in the test on 3T3-L1 [1], the result was inactive.
Take `C=C(C)[C@H]1Cc2c(cc(O)c3c2O[C@]2(CC=C(C)C)c4ccc(O)cc4O[C@]2(O)C3=O)O1`: the outcome in the test with 3T3-L1 [1] was inactive.
For `C=C(C)C(O)CC/C(C)=C/CC/C(C)=C/C[C@@]12Oc3cc(O)cc(O)c3C(=O)[C@]1(O)Oc1cc(O)ccc12` (stereo partly specified), the result in the test on 3T3-L1 [1] was inactive.
`CC(C)=CC[C@]12Oc3cc4c(c(O)c3C(=O)[C@@]1(O)Oc1cc(O)ccc12)C[C@@H](O)C(C)(C)O4`: the outcome in the test on 3T3-L1 [1] was inactive.
Regarding `C=C(C)[C@@H]1Cc2c(cc(O)c3c2O[C@]2(CC=C(C)C)c4ccc(O)cc4O[C@]2(O)C3=O)O1`, in the test with 3T3-L1 [1], the result was inactive.
Take `CN(CCOc1ccc(CC2SC(=O)NC2=O)cc1)c1ccccn1` (stereo unspecified) [ROSIGLITAZONE]: in the test with 3T3-L1 [11], the outcome was Active. In addition, in the test with 3T3-L1 [12], the Activity is listed as 450.32%.
Turning to `CC(C)=CCc1c(O)cc2oc(-c3ccc(O)cc3O)c(CC=C(C)C)c(=O)c2c1O`, the result in the test with 3T3-L1 [1] was inactive.
Consider `CC(C)=CCC/C(C)=C/CC/C(C)=C/C[C@@]12Oc3cc(O)cc(O)c3C(=O)[C@]1(O)Oc1cc(O)ccc12`, for which the result with 3T3-L1 [1] was inactive.
In the case of `CC(C)=CC[C@]12Oc3cc4c(c(O)c3C(=O)[C@@]1(O)Oc1cc(O)ccc12)C[C@@H](C(C)(C)O)O4`, the outcome in the test on 3T3-L1 [1] was inactive.
